# Starred links: 1 amine or outer side, 2 acyl side, 3 side chain; linkers in the order of their positions; H or OH if unused. Non-standard residues stand in square brackets, D forms with d. Residues, ends and D or L forms follow the SMILES beside them. *: point of attachment. X1 = CC(C)C[C@H](C(=O)[*:2])[C@H](O)C[C@H]1CCCN1[*:1]; CO = O=C([*:1])[*:2]; NHBn = c1ccc(CN*)cc1
# Molecular target: Protease (Human T-cell leukemia virus type I, UniProt Q82134, C109A/C90A/L40I)
# Assay: (§1) Inhibition of HTLV-1 protease L40I/C90A/C109A mutant using dodecapeptide as substrate by HPLC analysis; call rule not given here
# How it was run: (§2)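 Synthetic mutant HTLV-1 protease at 5.6 nM, with a dodecapeptide substrate, in 0.5 M sodium acetate pH 5.6 containing 10% glycerol, 10 mM DTT and 4 M NaCl. Loss of substrate during incubation followed by reversed-phase HPLC (C18, 10–40% CH3CN gradient over 30 min in 0.1% TFA). IC50 from a sigmoidal dose–response curve; assay run three times.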
# Chain of Protease (Human T-cell leukemia virus type I, UniProt Q82134, C109A/C90A/L40I) (Q82134 entry or part of it C109A/C90A/L40I): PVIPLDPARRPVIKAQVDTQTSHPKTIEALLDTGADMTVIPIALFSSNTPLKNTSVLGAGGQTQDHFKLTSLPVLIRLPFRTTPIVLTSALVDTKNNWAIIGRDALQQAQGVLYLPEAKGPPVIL
row,Compound,IC50
1,CC[C@@H](C)[C@@H](NC(=O)[C@@H](CC(C)C)[C@H](O)C[C@H]1CCCN1C(=O)[C@H](NC(=O)[C@H](N)CCC(N)=O)[C@H](C)CC)C(=O)N[C@@H](C(=O)N1CCC[C@@H]1C(=O)N1CCC[C@@H]1C(N)=O)C(C)C,2000 µM
2,CC[C@@H](C)[C@@H](NC(=O)[C@@H](CC(C)C)[C@H](O)C[C@H]1CCCN1C(=O)CCC(C)C)C(=O)N[C@@H](C(=O)N1CCC[C@@H]1C(=O)N1CCC[C@@H]1C(N)=O)C(C)C,520 µM
3,CC[C@@H](C)[C@@H](NC(=O)[C@@H](CC(C)C)[C@H](O)C[C@H]1CCCN1C(=O)c1ccccc1)C(=O)N[C@@H](C(=O)N1CCC[C@@H]1C(=O)N1CCC[C@@H]1C(N)=O)C(C)C,1100 µM
4,CC[C@@H](C)[C@@H](NC(=O)[C@@H](CC(C)C)[C@H](O)C[C@H]1CCCN1C(=O)OCc1ccccc1)C(=O)N[C@@H](C(=O)N1CCC[C@@H]1C(=O)N1CCC[C@@H]1C(N)=O)C(C)C,380 µM
5,CC[C@@H](C)[C@@H](NC(=O)[C@@H](CC(C)C)[C@H](O)C[C@H]1CCCN1C(=O)NCc1ccccc1)C(=O)N[C@@H](C(=O)N1CCC[C@@H]1C(=O)N1CCC[C@@H]1C(N)=O)C(C)C ({NHBn-CO}-[X1][dI][dV][dP][dP]-NH2),160 µM
6,CC[C@@H](C)[C@@H](N)C(=O)N1CCC[C@@H]1C[C@@H](O)[C@H](CC(C)C)C(=O)N[C@@H](C(=O)N[C@@H](C(=O)N1CCC[C@@H]1C(=O)N1CCC[C@@H]1C(N)=O)C(C)C)[C@H](C)CC,1500 µM
7,CC[C@@H](C)[C@@H](NC(=O)[C@@H](CC(C)C)[C@H](O)C[C@H]1CCCN1C(=O)CCc1ccccc1)C(=O)N[C@@H](C(=O)N1CCC[C@@H]1C(=O)N1CCC[C@@H]1C(N)=O)C(C)C,160 µM
8,CC[C@@H](C)[C@@H](NC(=O)[C@@H](CC(C)C)[C@H](O)C[C@H]1CCCN1C(=O)[C@H](NC(C)=O)[C@H](C)CC)C(=O)N[C@@H](C(=O)N1CCC[C@@H]1C(=O)N1CCC[C@@H]1C(N)=O)C(C)C (Ac-[dI][X1][dI][dV][dP][dP]-NH2),110 µM
9,CC[C@@H](C)[C@@H](NC(=O)[C@@H](CC(C)C)[C@H](O)C[C@H]1CCCN1C(=O)C(C)(C)C)C(=O)N[C@@H](C(=O)N1CCC[C@@H]1C(=O)N1CCC[C@@H]1C(N)=O)C(C)C,1000 µM
10,CC[C@@H](C)[C@@H](NC(=O)[C@@H](CC(C)C)[C@H](O)C[C@H]1CCCN1C(=O)/C=C/c1ccccc1)C(=O)N[C@@H](C(=O)N1CCC[C@@H]1C(=O)N1CCC[C@@H]1C(N)=O)C(C)C,290 µM
11,CCCC(CCC)C(=O)N1CCC[C@@H]1C[C@@H](O)[C@H](CC(C)C)C(=O)N[C@@H](C(=O)N[C@@H](C(=O)N1CCC[C@@H]1C(=O)N1CCC[C@@H]1C(N)=O)C(C)C)[C@H](C)CC,420 µM

# Molecular target: Protease (Human T-cell leukemia virus type I, UniProt Q82134, L40I/C90A/C109A)
# Sequence (Q82134 entry or part of it L40I/C90A/C109A): as the sequence (Q82134 entry or part of it C109A/C90A/L40I) above
# Assay: as §1
# How it was run: as §2
row,Compound,IC50
1,CC[C@@H](C)[C@@H](NC(=O)[C@@H](CC(C)C)[C@H](O)C[C@H]1CCCN1)C(=O)N[C@@H](C(=O)N1CCC[C@@H]1C(=O)N1CCC[C@@H]1C(N)=O)C(C)C,Not Active
